According to ChEMBL document CHEMBL2385039 (Bioorg Med Chem, 2013):

Legend:
cells = type: cell-based; conditions: HEK293
[1] = system: Betaine/GABA transporter BGT1 (mGAT2, slc6a12, Mus musculus); assay: Inhibition of mouse GAT2 expressed in HEK cells assessed as remaining [3H]-GABA uptake at 100 uM after 25 mins by liquid scintillation counting analysis relative to control; conditions: HEK293
[2] = target: Sodium- and chloride-dependent GABA transporter 1 (Mus musculus, UniProt P31648); type: cell-based, HEK293
HEK293 = assay: Inhibition of mouse GAT4 expressed in HEK cells assessed as remaining [3H]-GABA uptake at 100 uM after 25 mins by liquid scintillation counting analysis relative to control; type: cell-based
Outline: (§1)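 The assay used the standardized [³H]GABA uptake format in HEK lines, each stably expressing one murine GAT subtype (mGAT1, mGAT2, mGAT3 or mGAT4). The value is the remaining [³H]GABA uptake with 100 μM test compound present.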

[3] = system: GABA transporter 3 (mGAT3, slc6a13, Mus musculus); assay: Inhibition of mouse GAT3 expressed in HEK cells assessed as remaining [3H]-GABA uptake at 100 uM after 25 mins by liquid scintillation counting analysis relative to control; conditions: HEK293
[4] = target: Sodium- and chloride-dependent GABA transporter 1 (Mus musculus) (UniProt P31648); assay: Inhibition of mouse GAT1 expressed in HEK cells assessed as remaining [3H]-GABA uptake at 100 uM after 25 mins by liquid scintillation counting analysis relative to control; type: cell-based; conditions: HEK293
Outline: as §1

Row | SMILES | IC50 (cells) [µM] | Activity [1] [%] | IC50 [2] [µM] | Activity [3] [%] | Activity [4] [%] | Activity (HEK293) [%]
1 | O=C(O)C1CCCN(CCO/C=C\c2cc(F)ccc2Cc2ccccc2F)C1 (configuration not stated) | 49 | 71.1 | 0.302 |  |  | 
2 | O=C(c1ccc(F)cc1)c1cc(F)ccc1/C=C/OCCN1CCCC(C(=O)O)C1 (configuration not stated) |  | 71.4 | 1.86 | 68.8 |  | 72.7
3 | O=C(O)[C@@H]1CCCN(CCOCCc2ccccc2Cc2ccccc2)C1 |  |  | 0.1 |  |  | 
4 | O=C(c1cccc(F)c1)c1ccc(F)cc1/C=C/OCCN1CCCC(C(=O)O)C1 (configuration not stated) | 200 |  | 29.5 |  |  | 
5 | O=C(c1ccccc1F)c1cc(F)ccc1/C=C/OCCN1CCCC(C(=O)O)C1 (configuration not stated) | 67.6 |  | 10.7 |  |  | 
6 | O=C(O)[C@@H]1CCCN(CCC=C(c2ccccc2)c2ccccc2)C1 | 275 |  | 0.692 |  |  | 
7 | O=C(O)C1CCCN(CCO/C=C/c2cc(F)ccc2Cc2ccc(F)cc2)C1 (configuration not stated) | 93.3 | 58.1 | 8.91 | 62 |  | 
8 | O=C(c1ccccc1)c1ccccc1/C=C/OCCN1CCCC(C(=O)O)C1 (configuration not stated) |  | 67.5 | 25.1 | 55.9 |  | 79.8
9 | Cc1ccsc1C(=COCCN1CCC[C@@H](C(=O)O)C1)c1sccc1C |  |  | 0.0141 |  |  | 
10 | O=C(c1ccccc1F)c1ccc(F)cc1/C=C/OCCN1CCCC(C(=O)O)C1 (configuration not stated) |  | 68.6 | 8.13 | 57.6 |  | 52.1
11 | O=C(O)C1CCCN(CCO/C=C\c2ccccc2Cc2ccccc2)C1 (configuration not stated) |  | 68.6 | 0.398 | 56 |  | 66
12 | O=C(c1ccc(F)cc1)c1ccc(F)cc1/C=C\OCCN1CCCC(C(=O)O)C1 (configuration not stated) |  | 70.2 | 7.59 | 79.5 |  | 82.2
13 | O=C(c1ccccc1F)c1cc(F)ccc1/C=C\OCCN1CCCC(C(=O)O)C1 (configuration not stated) |  |  | 0.759 | 43.5 |  | 45.1
14 | O=C(O)C1CCCN(CCO/C=C/c2cc(F)ccc2Cc2ccccc2F)C1 (configuration not stated) |  | 47.8 | 10.2 | 83.7 |  | 53.8
15 | O=C(c1cccc(F)c1)c1cc(F)ccc1/C=C/OCCN1CCCC(C(=O)O)C1 (configuration not stated) |  | 62.9 |  | 51.5 | 67.5 | 67.6
16 | O=C(O)C1CCCN(CCO/C=C/c2ccccc2Cc2ccccc2)C1 (configuration not stated) | 31.6 | 60.2 | 4.17 |  |  | 
17 | Cc1ccsc1C(=CCCN1CCC[C@@H](C(=O)O)C1)c1sccc1C |  |  |  |  |  | 73.4
18 | O=C(O)C1CCCN(CCO/C=C/c2ccc(F)cc2Cc2ccc(F)cc2)C1 (configuration not stated) |  | 71.6 | 4.57 | 49.3 |  | 63.7
19 | O=C(O)C1CCCN(CCO/C=C/c2ccc(F)cc2Cc2ccccc2F)C1 (configuration not stated) | 58.9 | 57.5 | 2.69 | 80.1 |  | 

The remaining compounds from weak to strong by IC50 [2], led by results:

Row | IC50 (cells) [µM] | Activity [1] [%] | IC50 [2] [µM] | Activity [3] [%] | Activity [4] [%] | SMILES | Activity (HEK293) [%]
20 |  | 61.2 | 20.9 | 97.7 |  | O=C(c1ccc(F)cc1)c1ccc(F)cc1/C=C/OCCN1CCCC(C(=O)O)C1 (configuration not stated) | 94.3
21 |  | 72.3 | 7.08 | 59.8 |  | O=C(c1ccccc1)c1ccccc1/C=C\OCCN1CCCC(C(=O)O)C1 (configuration not stated) | 72.4
22 |  | 70.5 | 6.76 | 59.3 |  | O=C(O)C1CCCN(CCO/C=C/c2cc(F)ccc2Cc2cccc(F)c2)C1 (configuration not stated) | 51.8
23 |  | 74.5 | 3.02 | 83.2 |  | O=C(c1ccccc1F)c1ccc(F)cc1/C=C\OCCN1CCCC(C(=O)O)C1 (configuration not stated) | 86.3
24 |  | 96.1 | 2.63 | 83.6 |  | O=C(c1cccc(F)c1)c1ccc(F)cc1/C=C\OCCN1CCCC(C(=O)O)C1 (configuration not stated) | 52.1
25 | 25.7 | 64.8 | 1.17 |  |  | O=C(O)C1CCCN(CCO/C=C\c2ccc(F)cc2Cc2ccc(F)cc2)C1 (configuration not stated) | 
26 |  |  | 1.1 |  |  | O=C(O)C1CCCN(CCO/C=C\c2cc(F)ccc2Cc2ccc(F)cc2)C1 (configuration not stated) | 50.3
27 |  | 56.9 | 0.794 | 52.7 |  | O=C(c1cccc(F)c1)c1cc(F)ccc1/C=C\OCCN1CCCC(C(=O)O)C1 (configuration not stated) | 45.2
28 | 60.3 | 80.1 | 0.631 |  |  | O=C(O)C1CCCN(CCO/C=C\c2ccc(F)cc2Cc2ccccc2F)C1 (configuration not stated) | 
29 |  | 73 | 0.339 | 59.8 |  | O=C(c1ccc(F)cc1)c1cc(F)ccc1/C=C\OCCN1CCCC(C(=O)O)C1 (configuration not stated) | 44.8
30 |  | 60.3 | 0.302 |  |  | O=C(O)C1CCCN(CCO/C=C\c2cc(F)ccc2Cc2cccc(F)c2)C1 (configuration not stated) | 56
